According to ChEMBL document CHEMBL1649083, “Discovery of novel inhibitors of the NorA multidrug transporter of Staphylococcus aureus” (2011):

Legend:
[1] = test system: Staphylococcus aureus; experiment: Antibacterial activity against Staphylococcus aureus 1199 expressing wild type NorA by microdilution technique
[2] = test system: Staphylococcus aureus; experiment: Antibacterial activity against Staphylococcus aureus 1199B overexpressing wild type NorA and GrlA A116E mutant by microdilution technique; format: functional
In short: (§1)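 Intrinsic MIC of each test compound, run alone, by broth microdilution per CLSI guidelines, in duplicate.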

[3] = test system: Staphylococcus aureus; experiment: Antibacterial activity against NorA deficient Staphylococcus aureus K1902 by microdilution technique; format: functional
In short: as §1

[4] = test system: Staphylococcus aureus; experiment: Antibacterial activity against Staphylococcus aureus K2378 overexpressing NorA by microdilution technique; format: functional
In short: as §1

[5] = test system: Staphylococcus aureus; experiment: Antibacterial activity against wild type Staphylococcus aureus ATCC 25923 by microdilution technique; format: functional
In short: as §1

[6] = target: T1, Quinolone resistance protein NorA (Staphylococcus aureus) (UniProt P0A0J7); experiment: Inhibition of NorA in Staphylococcus aureus 1199B assessed as reduction in ethidium bromide efflux at 50 uM by fluorimetry after 5 mins
T1 sequence (whole entry): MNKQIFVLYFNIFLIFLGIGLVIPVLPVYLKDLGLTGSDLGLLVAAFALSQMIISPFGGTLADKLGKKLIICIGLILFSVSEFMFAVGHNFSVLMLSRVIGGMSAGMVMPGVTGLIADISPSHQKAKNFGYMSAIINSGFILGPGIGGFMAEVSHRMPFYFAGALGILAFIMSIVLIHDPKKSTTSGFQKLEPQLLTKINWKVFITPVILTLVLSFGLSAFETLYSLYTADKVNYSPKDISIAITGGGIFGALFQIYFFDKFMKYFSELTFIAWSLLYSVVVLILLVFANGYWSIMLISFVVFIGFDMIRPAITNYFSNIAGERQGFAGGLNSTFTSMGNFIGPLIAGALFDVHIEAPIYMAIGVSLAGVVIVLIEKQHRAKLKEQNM
In short: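 S. aureus SA-1199B (NorA overexpressing via promoter up-mutation; GrlA A116E), EtBr-loaded cells. EtBr loss measured fluorometrically over a 5 min time course, in duplicate, as mean total efflux. Percent reduction calculated versus efflux without compound. Test compound at 50 μM; increasing concentrations were also run for dose-response profiles.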

[7] = target: T1, Quinolone resistance protein NorA (Staphylococcus aureus); experiment: Inhibition of NorA in Staphylococcus aureus 1199 assessed as reduction in ciprofloxacin MIC at 0.78 ug/ml by microdilution technique
In short: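 Checkerboard combination of ciprofloxacin with freshly prepared test compound in S. aureus SA-1199 (norA wild-type). Ciprofloxacin MIC determined in duplicate by CLSI microdilution in the presence of fixed compound concentrations.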

[8] = test system: Staphylococcus aureus; experiment: Antibacterial activity against Staphylococcus aureus 1199B by microdilution technique; format: functional
In short: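 MICs run in duplicate by broth microdilution following CLSI guidelines. Ciprofloxacin MICs were also determined with scalar dilutions of freshly prepared test compound solutions in checkerboard combination format. Strain panel: SA-K1902 (norA-), SA-K2378 (norA++), SA-1199 (norA wild-type), SA-1199B (norA++, GrlA A116E) and ATCC 25923 wild-type control.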

[9] = test system: Staphylococcus aureus; experiment: Potentiation of ciprofloxacin MIC against wild type Staphylococcus aureus ATCC 25923 at 3.13 ug/ml by microdilution technique; format: functional
In short: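 Ciprofloxacin MICs were measured in duplicate by broth microdilution following CLSI guidelines, alone and in checkerboard combination with scalar dilutions of freshly prepared test compound. Potentiation was scored as the reduction in ciprofloxacin MIC. Strains: SA-1199B (NorA overexpressed via promoter up-mutation, plus GrlA A116E) and ATCC 25923 (wild-type control).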

Cc1ccc(S(=O)(=O)Nc2ccc3[nH]c(-c4cccn4C)nc3c2)cc1
MIC [1]: > 100 µg/mL | MIC [2]: > 100 µg/mL | MIC [3]: > 100 µg/mL | MIC [4]: > 100 µg/mL | MIC [5]: > 100 µg/mL | inhibition [6]: 88.2% | fold change (FC) [7]: 8 | MIC [8]: > 273 µM | fold change (FC) [9]: 8
